Screening data as filed in PubChem BioAssay.
An excerpt weighted towards active compounds, which were near 2.3% of everything screened.
TRPC6 inh: mouse TRPC6 channel inhibitors, primary screen, cell-based, HEK293, membrane potential dye; Short transient receptor potential channel 6 (Mus musculus), Q61143; ACh-evoked depolarization; active compounds read low; B-score at 10 µM; 1.1% of 310,000 active;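 active means B-score under library mean minus 3 SD, initial fluorescence not abnormally high, positive integrated signal ratio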;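 further: B-score derived from integrated fluorescence ratio over the kinetic read; more negative B-score means stronger inhibition of depolarization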
TRPC4 PAM: positive allosteric modulators of TRPC4, primary screen, cell-based, mouse TRPC4beta, HEK293 mu-opioid, Fluo-4 calcium; Short transient receptor potential channel 4 (Mus musculus), Q9QUQ5; DAMGO EC20, Fluo-4 Ca2+ flux; active compounds read high; B-score at 10 µM; 0.42% of 310,000 active;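 active means B-score of calcium response area above 5 SD of library B-scores, with initial fluorescence ratio within 5 SD of library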;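 further: B-score of integrated fluorescence ratio over time as area under calcium response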
TRPC4 act: activators of mouse TRPC4 channel, primary screen, Fluo4 calcium, HEK293 TRPC4beta/mu-opioid cells; Fluo4 calcium fluorescence; active compounds read high; B-score at 10 µM; 0.49% of 310,000 active;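 active means B-score above 5 SD of library B-scores, and initial fluorescence ratio not above library mean plus 5 SD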;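 further: positive B-score marks a calcium rise read as TRPC4 activation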
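Assay system: HEK293 stable line with TRPC4beta plus mu-opioid receptor; schedule: 45 min room-temperature Fluo4 loading, 110 s read; technique: kinetic Fluo4 calcium fluorescence; evaluation: integrated baseline-normalised fluorescence ratio, converted to per-well B score; controls: buffer (low) and maximal DAMGO (high)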
TRPC4 inh: inhibitors of mouse TRPC4 channel, primary screen, Fluo4 calcium, HEK293 TRPC4beta/mu-opioid cells | AID 2247, 2010 | DAMGO-evoked Fluo4 calcium flux; active compounds read low | B-score at 10 µM | 0.39% of 300,000 active;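 active means B-score over 3 SD under the library average, no early fluorescence shift, positive overall ratio signal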
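Material: HEK293 cells with stable TRPC4beta plus mu-opioid receptor expression / Probe or stimulus: DAMGO in two steps, submaximal then maximal / Compound: single concentration per test compound / Technique: kinetic Fluo4 fluorescence imaging of calcium influx / Read-out: per-well B score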
TRPC6 act: mouse TRPC6 channel activators, primary screen, cell-based, HEK293, membrane potential dye; Short transient receptor potential channel 6 (Mus musculus), Q61143; HEK293-TRPC6 membrane potential dye fluorescence; active compounds read high; B-score at 10 µM; 0.13% of 310,000 active; AID 2550, 2010;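 active means B-score of the integrated fluorescence ratio above library mean plus 3 SD, and starting fluorescence ratio within library mean plus 5 SD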;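 further: higher score means more depolarization so channel activation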
TRPC4 sel inh 2: mouse TRPC4 off-target activity of TRPC6 inhibitors, second screen; 42% of 920 active; shares compounds with TRPC6 inh; AID 2776; HEK293 TRPC4/MOR, membrane potential dye fluorescence; channel activated by saturating DAMGO dose; inhibition, % at 10 µM;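 active means compounds whose fluorescence signal differed from control wells by over 3 SD, either direction, in both duplicate plates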
TRPC4 spec: mouse TRPC4 modulation by TRPC6 hits, confirmation, selectivity assay for TRPC6 inhibitor project, cell-based, HEK293 TRPC4/mu-opioid, membrane potential dye | shares compounds with TRPC6 inh | membrane potential fluorescence | activity change, negative = inhibition, % at 10 µM | 61% of 920 active;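 active means rise or fall in signal beyond 3 SD of buffer-only wells in both replicate plates, either sign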;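 further: integrated kinetic ratio of fluorescence range over baseline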
HEK293 MPD ctr 2-1: nonspecific membrane potential effects, parental HEK293, confirmation, counter-screen for TRPC6 inhibitor project, cell-based, second counter screen | shares compounds with TRPC6 inh | parental HEK293 membrane potential dye fluorescence; maximal acetylcholine challenge after compound addition | signal change vs control, % at 10 µM | 31% of 920 active;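 active means membrane potential signal moving either way by over 3 SD of the maximum-effect control, in both duplicate plates, meaning non-specific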
HEK293 MPD ctr-1: membrane potential modulation in parental HEK293, confirmation, counter-screen for TRPC6 inhibitor project, cell-based | shares compounds with TRPC6 inh | parental HEK293 membrane potential dye fluorescence | membrane potential signal change, % at 10 µM | 60% of 920 active | AID 2780, 2010;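 active means membrane potential signal shifting up or down by more than 3 SD of buffer-only wells, on both duplicate plates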
HEK293 MPD ctr-2: parental HEK293 membrane potential modulation, confirmation, counter-screen for TRPC6 modulator project, cell-based; membrane potential signal change, % at 10 µM; 51% of 2,400 active; membrane potential dye fluorescence; shares compounds with TRPC6 inh;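 active means membrane potential signal moves up or down beyond 5 SD from buffer-only wells, on both duplicate plates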
HEK293 MPD ctr 2-2: second check of TRPC6 modulator effects in parental HEK293 cells; shares compounds with TRPC6 inh; membrane potential dye fluorescence; after compound, maximal acetylcholine stimulation; inhibition, % at 10 µM; 14% of 2,400 active;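 active means membrane potential signal drops by more than 5 SD from the mean control signal, in both duplicate plates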;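 further: plate controls were acetylcholine ECmax control wells for no effect and buffer only wells for full effect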
TRPC4/MOR mod: TRPC4 modulation by TRPC6 hit compounds, confirmation, selectivity assay for TRPC6 modulator project, cell-based, HEK293 TRPC4/mu-opioid, membrane potential dye, mouse; shares compounds with TRPC6 inh; percent change from control (negative = decrease, positive = increase), % at 10 µM; AID 488927, 2010; membrane potential fluorescence; 69% of 2,400 active;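 active means membrane potential signal moved up or down beyond 5 SD of buffer control wells, in both duplicate plates, actives on both sides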;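 further: plate controls were assay buffer wells for no effect and DAMGO maximal-effect wells for full effect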
TRPC4 ctr inh 2: mouse TRPC4 off-target activity of TRPC6 modulators, second screen | shares compounds with TRPC6 inh | HEK293 TRPC4/mu-opioid, membrane potential dye fluorescence; stimulated with maximal-effect DAMGO | inhibition, % at 10 µM | 55% of 2,400 active | AID 488928;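 active means drop in membrane potential signal beyond 5 SD of the control wells in both duplicate plates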;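 further: TRPC4 counter screen for TRPC6 hits run under conditions tuned for TRPC6 not TRPC4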
TRPC6 block conf: mouse TRPC6 channel inhibitors, confirmation, HEK293 cells, membrane potential dye, duplicate; shares compounds with TRPC6 inh; ACh-evoked depolarization; inhibition, % at 10 µM; 43% of 3,300 active;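 active means fluorescence ratio falls more than 5 SD below the full-stimulation control mean, in both duplicate runs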;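 further: integrated fluorescence ratio of peak minus minimum over baseline after agonist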
TRPC6 act confirm: mouse TRPC6 channel activators, confirmation, HEK293 cells, membrane potential dye, duplicate. shares compounds with TRPC6 inh. HEK293-TRPC6 membrane potential dye fluorescence, FDSS. activation, % at 10 µM. 11% of 2,800 active. AID 488961, 2010;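 active means ratio signal rise beyond 5 SD above unstimulated control wells' mean, seen in both duplicate runs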;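 further: plate controls were buffer EC0 wells for no effect and acetylcholine ECmax response for full effect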
The depositor's hits bear a star.

How did Cn1cc(CN2CCC(n3nccc3NC(=O)c3ccccc3Cl)CC2)c2ccccc21 do in these assays?
TRPC6 inh: -5.6*; TRPC4 PAM: inactive; TRPC4 act: inactive; TRPC4 inh: inactive; TRPC6 act: inactive; HEK293 MPD ctr-2: inactive; HEK293 MPD ctr 2-2: inactive; TRPC4/MOR mod: inactive; TRPC4 ctr inh 2: 70%*; TRPC6 block conf: inactive; TRPC6 act confirm: inactive

How did CCN(CC)CCNC(=O)c1c(O)c2cc(OC)c(OC)cc2[nH]c1=O do in these assays?
TRPC6 inh: inactive; TRPC4 PAM: inactive; TRPC4 act: inactive; TRPC4 inh: inactive; TRPC6 act: inactive

How did O=C(C1CCN(S(=O)(=O)c2cnc[nH]2)CC1)N(CCc1ccccc1)Cc1ccccc1 do in these assays?
TRPC6 inh: inactive; TRPC4 PAM: inactive; TRPC4 act: inactive; TRPC4 inh: inactive; TRPC6 act: inactive

How did O=C(Nc1cccnc1)c1cnn2cccnc12 do in these assays?
TRPC6 inh: -5.2*; TRPC4 PAM: inactive; TRPC4 act: inactive; TRPC4 inh: inactive; TRPC6 act: inactive; HEK293 MPD ctr-2: -96%*; HEK293 MPD ctr 2-2: inactive; TRPC4/MOR mod: -10%*; TRPC4 ctr inh 2: inactive; TRPC6 block conf: inactive; TRPC6 act confirm: inactive

Results for COC(=O)c1ccccc1NC(=S)N(Cc1ccc2c(c1)OCO2)Cc1cc2ccc(C)cc2[nH]c1=O ?
TRPC6 inh: inactive; TRPC4 PAM: inactive; TRPC4 act: inactive; TRPC4 inh: inactive; TRPC6 act: inactive

Results for CCCCNc1ccc(C(=O)O)cc1 ?
TRPC6 inh: inactive; TRPC4 PAM: inactive; TRPC4 act: inactive; TRPC4 inh: inactive; TRPC6 act: inactive

How did CN1CCCN=C1COC(=O)C(O)(c1ccccc1)C1CCCCC1 (stereo not given) do in these assays?
TRPC6 inh: -7*; TRPC4 PAM: inactive; TRPC4 act: inactive; TRPC4 inh: inactive; TRPC6 act: inactive; TRPC4 sel inh 2: inactive; TRPC4 spec: 0.2%*; HEK293 MPD ctr 2-1: 36%*; HEK293 MPD ctr-1: inactive; TRPC6 block conf: 91%*; TRPC6 act confirm: inactive

Results for Cc1cc(-n2cccn2)ccc1CN1CCN(CC(C)C)C(CCO)C1 (stereo not given) ?
TRPC6 inh: -8.3*; TRPC4 PAM: inactive; TRPC4 act: inactive; TRPC4 inh: inactive; TRPC6 act: inactive; TRPC4 sel inh 2: inactive; TRPC4 spec: 4.3%*; HEK293 MPD ctr 2-1: 26%*; HEK293 MPD ctr-1: 5.6%*; TRPC6 block conf: 58%*; TRPC6 act confirm: inactive

What do the screens show for `CC(C)NC(=O)c1ccc2c(=O)n(C3CCCC3)c(=S)[nH]c2c1`?
TRPC6 inh: inactive; TRPC4 PAM: inactive; TRPC4 act: inactive; TRPC4 inh: inactive; TRPC6 act: inactive

Results for CC(=O)N1CCC(C(=O)Nc2ccc(S(=O)(=O)N3CCCCC3)cc2)CC1 ?
TRPC6 inh: inactive; TRPC4 PAM: inactive; TRPC4 act: inactive; TRPC4 inh: inactive; TRPC6 act: inactive

How did CN1C2CCC1CC(OC(c1ccccc1)c1ccccc1)C2 (stereo not given) do in these assays?
TRPC6 inh: -7.1*; TRPC4 PAM: inactive; TRPC4 act: inactive; TRPC4 inh: inactive; TRPC6 act: inactive; TRPC4 sel inh 2: 68%*; TRPC4 spec: 19%*; HEK293 MPD ctr 2-1: inactive; HEK293 MPD ctr-1: 14%*; TRPC6 block conf: 69%*

What do the screens show for `COc1cnc(-c2ccccn2)nc1Oc1cccc(Cl)c1`?
TRPC6 inh: -5.5*; TRPC4 PAM: inactive; TRPC4 act: inactive; TRPC4 inh: inactive; TRPC6 act: inactive; HEK293 MPD ctr-2: inactive; HEK293 MPD ctr 2-2: inactive; TRPC4/MOR mod: inactive; TRPC4 ctr inh 2: inactive; TRPC6 block conf: inactive; TRPC6 act confirm: inactive

What do the screens show for `C/C(=N\NC(=O)C1(C)CC1(Br)Br)c1ccc(NC(=O)c2ccc(C)o2)cc1` (stereo not given)?
TRPC6 inh: inactive; TRPC4 PAM: inactive; TRPC4 act: inactive; TRPC4 inh: inactive; TRPC6 act: inactive
